Measurements: PMC3548935 (Cancer research, 2012)

Assays:
[1] = system: orthotopic 4T1 breast tumors; experiment: Tumor treatment study, orthotopic 4T1 breast tumors; type: in vivo, mouse; conditions: DOX 3 mg/kg + 4 µmol/kg iNGR i.v. every other day
4T1 tumors = conditions: no penetrating peptide; cited from earlier work
tumors = conditions: cited from earlier work
NRP-1 = NRP-1 (Homo sapiens, UniProt O14786); experiment: Dose-dependent binding of phage to purified NRP-1; conditions: phage-displayed peptide, Fig. 1E; for Phage binding to immobilized NRP-1: anti-T7 phage antibody / HRP detection
Outline: (§1)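 Peptide-displaying T7 phage was added over a range of phage amounts to purified NRP-1 or NRP-2 protein. Bound phage was detected with a rabbit anti-T7 phage antibody followed by an HRP-labeled goat anti-rabbit secondary antibody.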

NRP-2 = biological target: T1, NRP-2 (Homo sapiens, UniProt O60462); experiment: Dose-dependent binding of phage to purified NRP-2; conditions: phage-displayed peptide, Fig. 1F; for Phage binding to immobilized NRP-2: anti-T7 phage antibody / HRP detection
T1 sequence (O60462 21-931): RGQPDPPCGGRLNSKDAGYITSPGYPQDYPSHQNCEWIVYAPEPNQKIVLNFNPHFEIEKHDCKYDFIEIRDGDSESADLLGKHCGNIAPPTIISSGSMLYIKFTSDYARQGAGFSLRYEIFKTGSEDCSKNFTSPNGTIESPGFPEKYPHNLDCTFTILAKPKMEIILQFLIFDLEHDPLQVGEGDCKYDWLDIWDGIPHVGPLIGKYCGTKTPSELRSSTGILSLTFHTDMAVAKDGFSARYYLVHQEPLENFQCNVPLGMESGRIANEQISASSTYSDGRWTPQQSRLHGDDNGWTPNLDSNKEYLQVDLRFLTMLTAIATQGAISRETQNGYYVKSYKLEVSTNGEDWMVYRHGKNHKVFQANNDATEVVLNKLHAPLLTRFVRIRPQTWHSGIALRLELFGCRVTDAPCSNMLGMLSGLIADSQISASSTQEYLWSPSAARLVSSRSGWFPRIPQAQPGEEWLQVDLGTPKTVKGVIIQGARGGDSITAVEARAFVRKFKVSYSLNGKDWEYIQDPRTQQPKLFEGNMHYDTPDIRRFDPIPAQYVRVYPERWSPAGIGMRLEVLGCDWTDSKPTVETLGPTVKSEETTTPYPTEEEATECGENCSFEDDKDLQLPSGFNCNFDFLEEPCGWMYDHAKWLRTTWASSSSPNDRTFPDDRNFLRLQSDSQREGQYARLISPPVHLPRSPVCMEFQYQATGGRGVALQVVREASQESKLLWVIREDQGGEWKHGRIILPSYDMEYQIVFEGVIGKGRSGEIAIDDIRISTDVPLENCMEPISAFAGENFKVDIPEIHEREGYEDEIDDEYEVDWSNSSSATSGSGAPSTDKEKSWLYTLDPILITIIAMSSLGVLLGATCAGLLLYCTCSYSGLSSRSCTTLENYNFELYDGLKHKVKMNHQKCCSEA
Outline: as §1

HUVECs = experiment: Mass spectrometry of peptide inside HUVECs after incubation with FAM-peptide; type: cell-based, human; conditions: Fig. S4

Sequence of NRP-1 (O14786 22-923): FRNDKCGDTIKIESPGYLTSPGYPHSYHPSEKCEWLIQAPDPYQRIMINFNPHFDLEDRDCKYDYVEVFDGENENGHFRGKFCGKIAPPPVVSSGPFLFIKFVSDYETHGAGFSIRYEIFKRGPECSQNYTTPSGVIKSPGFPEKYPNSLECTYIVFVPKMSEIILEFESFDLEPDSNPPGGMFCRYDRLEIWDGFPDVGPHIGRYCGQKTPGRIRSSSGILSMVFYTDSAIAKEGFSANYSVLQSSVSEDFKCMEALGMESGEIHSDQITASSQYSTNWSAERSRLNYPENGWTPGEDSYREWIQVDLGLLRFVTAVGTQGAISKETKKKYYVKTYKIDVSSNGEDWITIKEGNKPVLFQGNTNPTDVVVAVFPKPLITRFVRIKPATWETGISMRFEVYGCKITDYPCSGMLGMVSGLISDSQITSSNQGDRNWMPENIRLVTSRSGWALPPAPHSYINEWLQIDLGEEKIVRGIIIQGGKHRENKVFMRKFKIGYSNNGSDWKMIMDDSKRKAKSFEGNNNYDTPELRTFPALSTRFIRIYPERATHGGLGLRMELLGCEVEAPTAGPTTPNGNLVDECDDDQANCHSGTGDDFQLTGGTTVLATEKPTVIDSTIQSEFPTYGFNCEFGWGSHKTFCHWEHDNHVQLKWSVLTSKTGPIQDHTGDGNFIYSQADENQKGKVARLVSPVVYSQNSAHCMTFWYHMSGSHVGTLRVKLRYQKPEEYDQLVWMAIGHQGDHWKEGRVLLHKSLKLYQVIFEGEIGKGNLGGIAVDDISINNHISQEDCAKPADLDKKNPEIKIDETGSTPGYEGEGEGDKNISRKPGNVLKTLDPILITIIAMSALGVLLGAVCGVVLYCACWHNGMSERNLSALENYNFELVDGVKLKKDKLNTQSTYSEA

## COc1cccc2c1C(=O)c1c(O)c3c(c(O)c1C2=O)C[C@@](O)(C(=O)CO)C[C@@H]3O[C@H]1C[C@H](N)[C@H](O)[C@H](C)O1 [Doxorubicin, doxorubicin]
[1]
  Efficacy of doxorubicin given together with iNGR: significantly more efficacious than the drug alone

## CGKRK
4T1 tumors
  Tumor homing and extravasation of NWs coated with the peptide: brings the NWs to tumor vessels, but does not trigger extravasation

## CGNKRTRGC [LyP-1]
tumors
  Tumor penetration: penetrates into tumors through the CendR/NRP mechanism

## CRGDK [iRGDt]
NRP-1
  Phage binding to immobilized NRP-1: bound to the NRPs
NRP-2
  Phage binding to immobilized NRP-2: bound to the NRPs

## CRNGR [iNGRt]
NRP-1
  Phage binding to immobilized NRP-1: bound to the NRPs
  Affinity for NRP-1 compared with iRGDt: higher affinity
NRP-2
  Phage binding to immobilized NRP-2: bound to the NRPs
  Affinity for NRP-2 compared with iRGDt: higher affinity

## FAM-CNGRC
HUVECs
  Peptide present inside HUVECs after incubation with FAM-peptide: did not penetrate into the cells
